Each structure is given as a SMILES string. Read-outs that look alike come from different tables or passages of the source. Peptide text beside a SMILES is read from it. * marks the point of attachment. Cbz = O=C(OCc1ccccc1)* Some results are limits rather than exact numbers.

Data set [1] deals with Hela cells stably expressing Ub^G76V-GFP. The experiment in a line: Ub^G76V-GFP accumulation assay. It is filed as cell-based. The conditions noted are these: for accumulation of Ub^G76V-GFP: 5 μM, 4 hours.
In the next data set the test system is A549 cells. The experiment in a line: Aggresome formation and clearance assay. It is filed as cell-based, human. The note with it: for aggresome formation (ubiquitin, HDAC6, p62/SQSTM1 staining): 15 hours. In outline:
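A549 cells were loaded with 5 μM MG132 for 15 h, washed free of it, then held ± a range of test compound concentrations for 24 h. They were fixed in 4% paraformaldehyde, permeabilised with 0.2% Triton X-100, blocked in 5% FBS/0.1% Triton X-100, immunostained for ubiquitin, HDAC6 or p62/SQSTM1, and imaged.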

The next data set addresses Rpn11 (Homo sapiens, UniProt O00487). In words: In vitro Rpn11 activity assay. The data set is classed as biochemical. The note with it: for effect of Zn(cyclen)^2+ on IC50 for Rpn11: 100 μM Zn(cyclen)^2+ present.
In the next data set the target is AMSH (Homo sapiens, UniProt O95630). The experiment in a line: In vitro AMSH activity assay. It is filed as biochemical.
For a further data set, the target named is BRCC36 (Homo sapiens, UniProt P46736). The experiment in a line: In vitro BRCC36 activity assay. The data set is classed as biochemical. The gist of the method:
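BRISC complex (BRCC36, KIAA0157, BRCC45, MERIT40) was co-expressed in insect cells and purified to >95% by affinity and size exclusion. 1 nM BRISC was reacted with 80 nM DiUbK63-TAMRA, monitoring TAMRA fluorescence (ex 540/em 590 nm). Data were normalised to DMSO and fitted for IC50. With substrate far below KM, IC50 approximates Ki.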

A further data set has as its target glyoxalase I (GLO1) (Homo sapiens, UniProt Q04760). In words: Human Glyoxalase 1 assay. It is filed as biochemical. In outline:
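Recombinant human GLO1 (40 ng) was preincubated 15–20 min with inhibitor in 100 mM sodium phosphate, pH 7.0. Substrate was then added, formed by letting glutathione and methylglyoxal stand 20 min in buffer (≤5% DMSO final). A240 was read every minute for 8 min. Rates were compared with no-inhibitor controls after subtracting no-enzyme background.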

For a further data set, the system named is HDAC6. In words: HDAC 6 activity assay. It is filed as biochemical.
In another data set the test system is MMP2. In words: MMP activity assay. The data set is classed as biochemical, human.
The subject of the next data set is MMP12. The experiment in a line: MMP activity assay. It is filed as biochemical, human.
For the next data set, the system named is carbonic anhydrase II. The experiment in a line: hCAII activity assay. The data set is classed as biochemical, human.
The next data set has as its target Rpn11•Rpn8 heterodimer (Saccharomyces cerevisiae, UniProt P43588). In words: Rpn11•Rpn8 di-Ub cleavage assay. The conditions noted are these: 40 μM, 20 μM or 10 μM. It is filed as biochemical. In outline: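 Purified Rpn11•Rpn8 dimer (5 μM) was incubated at 30°C with K48-linked di-ubiquitin and varying test compound concentrations. The buffer was 40 mM HEPES pH 7.5, 100 mM NaCl, 100 mM KCl, 5% glycerol.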

A further data set addresses 26S proteasome (Saccharomyces cerevisiae, UniProt P43588). It is filed as biochemical, yeast. The conditions noted are these: 20 μM, purified proteasomes. In outline:
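Alexa488-labelled Rpn10-I27V13Pext (100 nM) was incubated with 10 nM purified yeast 26S proteasome at 30°C, ± 20 μM test compound. Aliquots were taken at 0, 30, 60, 90 and 120 min into SDS sample buffer and resolved by SDS-PAGE. Intact substrate was quantified by fluorescence gel imaging (488/520 nm).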

A further data set has as its system HEK293T cells. The experiment in a line: Cellular imaging with optical zinc sensor. It is filed as cell-based. The conditions noted are these: 10 μM. In outline: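 HEK293T cells were transfected with a FRET zinc sensor and imaged 24–48 h later at 37°C/5% CO2 in phosphate-free HEPES-buffered HBSS, pH 7.4, with frames every minute. After 5 min resting FRET, 10 μM test compound or 0.5% DMSO was added (n=11 cells each). Calibration used 50 μM TPA, then 0.75 μM pyrithione plus 12 μM buffered zinc. Background-corrected FRET/CFP ratios were normalised to resting; error bars SEM.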

For data set [2], the system named is HCT116 cells. The experiment in a line: Cell growth inhibition, CellTiter-Glo, 72 hours. The data set is classed as cell-based. The conditions noted are these: Homo sapiens, HCT-116, 72 h. The gist of the method:
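HCT116 cells were exposed to a test-compound concentration series for 72 h in normal or low-serum medium, then mixed with CellTiter-Glo. Luminescence was normalised to DMSO and a dose-response fit gave GI50. Data are n=3 wells, one representative of 3 independent experiments.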
In general terms: ATP-based viability assays read luminescence as a measure of living cells.

Data set [3] has as its system WT or bortezomib-resistant RPE1 cells. The experiment in a line: Cell growth inhibition in WT and bortezomib-resistant RPE1 cells. The data set is classed as cell-based. The note with it: 72 hours. In outline:
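WT and bortezomib-resistant RPE1 cells received a concentration series of test compound for 72 h before CellTiter-Glo addition. Luminescence was normalised to DMSO control and fitted to a dose-response equation for GI50. Data are n=3 wells, from one representative of 3 independent experiments.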

Data set [4] has as its system NCI panel of 60 cancer cell lines. The experiment in a line: NCI panel of 60 cancer cell lines. It is filed as cell-based. The conditions noted are these: Homo sapiens, read-out: median GI50 NCI 60 panel.
The subject of another data set is SR cell line (leukemia). In words: NCI 60 panel, SR cell line. The note with it: Homo sapiens, read-out: GI50 SR. It is filed as cell-based.
Data set [5] deals with K562 cell line (leukemia). In words: NCI 60 panel, K562 cell line. The data set is classed as cell-based. The note with it: Homo sapiens, K562, read-out: GI50 K562.
For data set [6], the system named is NCI-H460 (non-small cell lung cancer). In words: NCI 60 panel, NCI-H460. It is filed as cell-based. The note with it: Homo sapiens, NCI-H460, read-out: GI50 NCI-H460.
In a further data set the test system is MCF7 (breast cancer). In words: NCI 60 panel, MCF7. The note with it: Homo sapiens, MCF7, read-out: GI50 MCF7. The data set is classed as cell-based.
Data set [7] deals with WT or nfe2l1^−/− MEF cells. In words: Cell growth inhibition in WT versus Nrf1 knockout MEF cells. The data set is classed as cell-based. The note with it: 72 hours.
Data set [8] has as its system angiomotin K481 ubiquitination in 293T cells. The experiment in a line: Quantitative ubiquitination site profiling. The conditions noted are these: 8 hours, 10 μM capzimin or 1 μM BTZ. The data set is classed as cell-based, human. The gist of the method:
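SILAC-labelled HEK293T cells were grown in Arg/Lys-free DMEM with 10% dialysed FBS, 1 mM pyruvate and 10 mg/L proline. At 80–90% confluence they were treated 8 h with 10 μM test compound (n=3), 1 μM bortezomib (n=4) or DMSO. Cells were trypsinised and pooled from three plates per treatment. Lysates were trypsin-digested with NEM alkylation, K-ε-GlyGly peptides enriched by antibody, and analysed by LC-MS.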

Data set [9] relates to HCT116 cells. The experiment in a line: Immunoblot of UPS substrates, UPR and apoptosis markers. It is filed as cell-based. In outline: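 HCT116 cells were treated 6 h with 2 or 10 μM test compound, alongside 1 μM bortezomib, 10 μM CB5083 or 2 μg/ml tunicamycin. Lysates were immunoblotted for ubiquitin, p53, Hif1α, PERK, BiP, XBP1s, CHOP and GAPDH. For apoptosis, HCT116 cells were treated 24 h and blotted for PARP1, caspase3, pH2AX and GAPDH.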
On the technique in general: Immunoblotting shows a protein as a band on a membrane.

The next data set has as its system angiomotin in 293T cells. The experiment in a line: Pulldown of polyubiquitylated protein. It is filed as cell-based. The note with it: 8 hours. The gist of the method: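 293T cells were treated 8 h with test compound, bortezomib or DMSO. Lysis was in 40 mM Tris-HCl pH 7.6, 5 mM NEM, 0.1% NP-40, followed by binding to TUBE2 agarose for 2 h at 4°C. Beads were washed three times in the same buffer with 150 mM NaCl, then eluted in SDS buffer. Eluates were immunoblotted for ubiquitin and angiomotin.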

The conditions of data set [10]: mice ref 49; cited from earlier work.

Rpn11•Rpn8 heterodimer, sequence (P43588 2-239 limits assumed): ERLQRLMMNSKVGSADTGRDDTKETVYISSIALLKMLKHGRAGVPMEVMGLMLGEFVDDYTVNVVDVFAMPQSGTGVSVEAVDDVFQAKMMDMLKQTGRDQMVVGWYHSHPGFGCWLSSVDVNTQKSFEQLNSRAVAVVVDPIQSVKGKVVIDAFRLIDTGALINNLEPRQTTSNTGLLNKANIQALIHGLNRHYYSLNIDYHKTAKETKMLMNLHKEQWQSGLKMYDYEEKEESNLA
Rpn11•Rpn8 heterodimer, sequence (Q08723 1-179 partner limits assumed): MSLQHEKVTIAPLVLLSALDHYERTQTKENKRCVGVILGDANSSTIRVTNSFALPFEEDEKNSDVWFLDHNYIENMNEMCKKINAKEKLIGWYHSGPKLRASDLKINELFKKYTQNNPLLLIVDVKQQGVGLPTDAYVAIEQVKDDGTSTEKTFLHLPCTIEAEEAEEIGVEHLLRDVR
glyoxalase I (GLO1), sequence (Q04760 2-184 limits assumed): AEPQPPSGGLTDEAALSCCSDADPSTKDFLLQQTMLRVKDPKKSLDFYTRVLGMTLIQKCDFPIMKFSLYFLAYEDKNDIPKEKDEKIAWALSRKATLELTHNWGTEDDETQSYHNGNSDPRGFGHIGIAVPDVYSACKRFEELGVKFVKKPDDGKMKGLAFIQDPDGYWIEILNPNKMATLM
AMSH, sequence (O95630 whole entry): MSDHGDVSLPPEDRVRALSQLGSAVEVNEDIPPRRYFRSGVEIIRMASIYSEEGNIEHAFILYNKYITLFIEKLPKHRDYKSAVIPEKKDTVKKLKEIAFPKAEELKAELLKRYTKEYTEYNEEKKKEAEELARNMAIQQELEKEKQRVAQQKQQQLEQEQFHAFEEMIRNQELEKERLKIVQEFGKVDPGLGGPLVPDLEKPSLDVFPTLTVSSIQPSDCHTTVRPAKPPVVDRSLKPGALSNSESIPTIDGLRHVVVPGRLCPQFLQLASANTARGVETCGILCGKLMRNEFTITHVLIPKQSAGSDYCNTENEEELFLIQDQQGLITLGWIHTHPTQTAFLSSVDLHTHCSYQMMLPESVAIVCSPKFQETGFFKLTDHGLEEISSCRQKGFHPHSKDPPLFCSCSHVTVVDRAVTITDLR

Take `CC(C)C[C@@H](C=O)NC(=O)[C@H](CC(C)C)NC(=O)[C@H](CC(C)C)NC(=O)OCc1ccccc1` [MG132, reference compound] (Cbz-Leu-Leu-Leu-aldehyde): in [1], the “accumulation of Ub^G76V-GFP” value is “strong accumulation”. Besides, in the data set on A549 cells, the “aggresome formation (ubiquitin, HDAC6, p62/SQSTM1 staining)” value is listed as “punctate staining characteristic of aggresomes”.
By IC50 is commonly meant the concentration that inhibits the measured activity by half. Higher therefore signals lower potency. In general, GI50 refers to the concentration giving 50% growth inhibition. For `O=C(NCCc1nccs1)c1cnc2c(SSc3cccc4cc(C(=O)NCCc5nccs5)cnc34)cccc2c1` [capzimin], at Rpn11, the “mode of inhibition of Rpn11 / 26S proteasome” value is “uncompetitive inhibitor”. Moreover, the “mode of inhibition of AMSH” value at AMSH was “competitive inhibitor”. The “mode of inhibition of BRCC36” value on BRCC36 is given as “competitive inhibitor”. Moreover, at glyoxalase I (GLO1), half-maximal inhibition (IC50) required 43 µM. For the same compound, the “preference for inhibiting Rpn11 compared to HDAC6” value in the data set with HDAC6 was greater than 2 log. Moreover, the “preference for inhibiting Rpn11 compared to MMP2” value in the data set with MMP2 is on record as greater than 2 log. Moreover, in the data set on MMP12, the “preference for inhibiting Rpn11 compared to MMP12” value is reported as greater than 2 log. Also, in the data set on carbonic anhydrase II, the “preference for inhibiting Rpn11 compared to carbonic anhydrase II” value is greater than 2 log. Also, the “inhibition of purified Rpn11•Rpn8 (K48 di-ubiquitin cleavage)” value on Rpn11•Rpn8 heterodimer is listed as “acted directly on Rpn11•Rpn8”. Besides, the “influence on degradation of ubiquitin-independent substrate Rpn10-127^V13Pext” value on 26S proteasome is “no influence”. Besides, the “reduction in total cellular zinc” value in the data set on HEK293T cells is no more than 5%. The “accumulation of Ub^G76V-GFP” value in data set [1] is listed as “strong accumulation”. The “reversibility of inhibitory effect” value in [1] (after washout) is “reversible after washout”. Further, the GI50 in the data set on HCT116 cells [2] (read-out: GI50 HCT116) was roughly 2 µM; in the data set on HCT116 cells [2] (read-out: GI50 HCT116 low serum), 0.6 µM; in [4] it was 3.3 µM; with SR cell line (leukemia), 0.67 µM; in data set [5] it was 1 µM; in data set [6] it was 0.7 µM. Besides, in the data set on MCF7 (breast cancer), the GI50 is 1 µM. The “GI50 against WT versus bortezomib-resistant retinal pigment epithelial cells” value in [3] is “same GI50”. Besides, the “sensitivity of Nrf1^−/− cell line compared to WT MEF” value in data set [7] was “more sensitive”. Moreover, the “up-regulation of angiomotin ubiquitination at K481” value in data set [8] is given as ~ 16 fold. In addition, in the data set with A549 cells, the “aggresome formation (ubiquitin, HDAC6, p62/SQSTM1 staining)” value was “punctate staining characteristic of aggresomes”. Besides, the “effect on Nedd8-conjugated Cul1 (cellular Csn5)” value with HCT116 cells [9] is recorded as “little effect”. For the same compound, the “accumulation of ubiquitin conjugates and proteasome substrates p53, Hif1α, Nrf2” value with HCT116 cells [9] (2 or 10 μM, 6 hours) was “caused accumulation”. Moreover, the “apoptosis (processed caspase 3, cleaved PARP)” value with HCT116 cells [9] (24 hours) is reported as “induced apoptosis”. In addition, the “unfolded protein response (phosphorylated PERK, XBP1s, CHOP)” value with HCT116 cells [9] (HCT116 and 293T cells) is on record as “provoked a UPR response”. In addition, the “accumulation of high molecular weight species of angiomotin” value in the data set on angiomotin in 293T cells was “strong accumulation”.
In the case of `O=C(Sc1cccc2cccnc12)c1ccccc1Br` [H18, S-(Quinolin-8-yl) 2-bromobenzothioate], on Rpn11, the “effect of Zn(cyclen)^2+ on IC50 for Rpn11” value was “shifted the IC50 of both compounds to a higher value”.
One may read the inhibition as the drop in the measured response relative to a control, in per cent. With `Sc1cccc2cccnc12` [8TQ, quinoline-8-thiol], at Rpn11, the “mode of inhibition of Rpn11 / 26S proteasome” value is on record as “uncompetitive inhibition” and the “effect of Zn(cyclen)^2+ on IC50 for Rpn11” value is listed as “shifted the IC50 of both compounds to a higher value”. Further, the “discrimination between Rpn11, BRCC36 and AMSH” value on Rpn11 (details will be published elsewhere) was “did not distinguish between Rpn11, BRCC36, and AMSH”. In addition, the inhibition at 200 µM on Rpn11 (read-out: inhibition of Rpn11 activity in MBP library screen) is greater than 50%. For the same compound, the “inhibition of purified Rpn11•Rpn8 (K48 di-ubiquitin cleavage)” value against Rpn11•Rpn8 heterodimer is “inhibited purified Rpn11•Rpn8 heterodimer”. For the same compound, the “clearance of MG132-induced aggresomes after MG132 removal and compound addition” value in the data set on A549 cells is “not cleared”. In data set [10], the oral bioavailability result is “orally bioavailable” and the tolerability entry was “tolerated”.
As for `CC(C)C[C@H](NC(=O)[C@H](Cc1ccccc1)NC(=O)c1cnccn1)B(O)O` [bortezomib, reference compound], the “sensitivity of Nrf1^−/− cell line compared to WT MEF” value in data set [7] is given as “more sensitive”. For the same compound, the “up-regulation of angiomotin ubiquitination at K481” value in data set [8] is 2.4 fold.

The values above are taken from publication PMC5570473 (Nature chemical biology, 2017).
